Laboratory results reported in ChEMBL document CHEMBL4834428.

Tests used:
[1] = substrate: N#Cc1ccccc1CN1CC(C(N)=O)Oc2ccccc21; conditions: Homo sapiens; dose 400.0 nM, time 30.0 min
[2] = substrate: N#Cc1ccccc1CN1CC(C(N)=O)Oc2ccccc21; conditions: Homo sapiens; dose 100.0 nM, time 30.0 min
[3] = compound: N#Cc1ccccc1CN1CC(C(N)=O)Oc2ccccc21; assay: Uncompetitive inhibition of His6-tagged SIRT1 (unknown origin) expressed in Escherichia coli BL21 (DE3) assessed as change in Vmax at 1600 nM measured every 2 mins for 30 mins in presence of NAD+ and ATP by […] based Michaelis-Menten analysis (reference value: 860 to 1326 AU/min); conditions: Homo sapiens
Summary of the method: (§1)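 Continuous assay, triplicates: 100 nM His6-SirT1 catalytic domain, ~270 nM FLucK529ac, inhibitor 100–1600 nM in sirtuin buffer 2 plus luciferase buffer (0.5 mM ATP, 0.5 mM luciferin, pH 7.8).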

[4] = substrate: N#Cc1ccccc1CN1CC(C(N)=O)Oc2ccccc21; conditions: Homo sapiens; dose 200.0 nM, time 30.0 min
[5] = substrate: N#Cc1ccccc1CN1CC(C(N)=O)Oc2ccccc21; conditions: Homo sapiens; dose 400.0 nM, time 30.0 min; remark: listed apart in the source
[6] = substrate: N#Cc1ccccc1CN1CC(C(N)=O)Oc2ccccc21; conditions: Homo sapiens; dose 100.0 nM, time 30.0 min; remark: listed apart in the source
[7] = compound: N#Cc1ccccc1CN1CC(C(N)=O)Oc2ccccc21; assay: Uncompetitive inhibition of His6-tagged SIRT1 (unknown origin) expressed in Escherichia coli BL21 (DE3) assessed as change in Vmax at 800 nM measured every 2 mins for 30 mins in presence of NAD+ and ATP by […] based Michaelis-Menten analysis (reference value: 860 to 1326 AU/min); conditions: Homo sapiens
Summary of the method: as §1

[8] = compound: N#Cc1ccccc1CN1CC(C(N)=O)Oc2ccccc21; assay: Uncompetitive inhibition of His6-tagged SIRT1 (unknown origin) expressed in Escherichia coli BL21 (DE3) assessed as change in Km at 800 nM measured every 2 mins for 30 mins in presence of NAD+ and ATP by […] based Michaelis-Menten analysis (reference value: 54.3 to 57.6 uM); conditions: Homo sapiens
Summary of the method: as §1

[9] = substrate: N#Cc1ccccc1CN1CC(C(N)=O)Oc2ccccc21; conditions: Homo sapiens; dose 200.0 nM, time 30.0 min; remark: listed apart in the source
[10] = compound: N#Cc1ccccc1CN1CC(C(N)=O)Oc2ccccc21; assay: Uncompetitive inhibition of His6-tagged SIRT1 (unknown origin) expressed in Escherichia coli BL21 (DE3) assessed as change in Km at 1600 nM measured every 2 mins for 30 mins in presence of NAD+ and ATP by […] based Michaelis-Menten analysis (reference value: 54.3 to 57.6 uM); conditions: Homo sapiens
Summary of the method: as §1

B1: NAD-dependent protein deacetylase sirtuin-1 (Homo sapiens), Q96EB6 (protein)
chain: MADEAALALQPGGSPSAAGADREAASSPAGEPLRKRPRRDGPGLERSPGEPGGAAPEREVPAAARGCPGAAAAALWREAEAEAAAAGGEQEAQATAAAGEGDNGPGLQGPSREPPLADNLYDEDDDDEGEEEEEAAAAAIGYRDNLLFGDEIITNGFHSCESDEEDRASHASSSDWTPRPRIGPYTFVQQHLMIGTDPRTILKDLLPETIPPPELDDMTLWQIVINILSEPPKRKKRKDINTIEDAVKLLQECKKIIVLTGAGVSVSCGIPDFRSRDGIYARLAVDFPDLPDPQAMFDIEYFRKDPRPFFKFAKEIYPGQFQPSLCHKFIALSDKEGKLLRNYTQNIDTLEQVAGIQRIIQCHGSFATASCLICKYKVDCEAVRGDIFNQVVPRCPRCPADEPLAIMKPEIVFFGENLPEQFHRAMKYDKDEVDLLIVIGSSLKVRPVALIPSSIPHEVPQILINREPLPHLHFDVELLGDCDVIINELCHRLGGEYAKLCCNPVKLSEITEKPPRTQKELAYLSELPPTPLHVSEDSSSPERTSPPDSSVIVTLLDQAAKSNDDLDVSESKGCMEEKPQEVQTSRNVESIAEQMENPDLKNVGSSTGEKNERTSVAGTVRKCWPNRVAKEQISRRLDGNQYLFLPPNRYIFHGAEVYSDSEDDVLSSSSCGSNSDSGTCQSPSLEEPMEDESEIEEFYNGLEDEPDVPERAGGAGFGTDGDDQEAINEAISVKQEVTDMNYPSNKS
[1]
  Km: 23.8 µM
[2]
  Km: 47.7 µM
[3]
  Vmax: 208 AU/min
[4]
  Vmax: 673 AU/min
[5]
  Vmax: 522 AU/min
[6]
  Vmax: 864 AU/min
[7]
  Vmax: 304 AU/min
[8]
  Km: 10 µM
[9]
  Km: 34.6 µM
[10]
  Km: 4.9 µM
